System: U2OS
Test: Multiplex assay against U2OS
Assay type: toxicity, cell-based
Details: human
Method in brief: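 With compound added, live cells were imaged on a CQ1 microscope at 37°C and 5% CO2; staining with Hoechst33342, BioTracker Green Microtubule Cytoskeleton Dye, MitoTracker Red and Annexin V Alexa Fluor 680 had been done at seeding. The CellPathfinder machine-learning gating scheme split cells into Hoechst high-intensity objects or normal cells, normal cells into healthy, pyknosed or fragmented nuclei, and pyknosed cells into mitotic or apoptotic. The tubulin, mitochondrial-mass and membrane-permeability phenotypes are per cents of healthy-nucleus cells.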

[1] = 12 h, 1 µM, compound concentration 1 uM, replicate 1
[2] = 12 h, 1 µM, compound concentration 1 uM, replicate 2
[3] = 12 h, 10 µM, compound concentration 10 uM, replicate 1
[4] = 12 h, 10 µM, compound concentration 10 uM, replicate 2
[5] = 24 h, 1 µM, compound concentration 1 uM, replicate 1
[6] = 24 h, 1 µM, compound concentration 1 uM, replicate 2
[7] = 24 h, 10 µM, compound concentration 10 uM, replicate 1
[8] = 24 h, 10 µM, compound concentration 10 uM, replicate 2
[9] = 48 h, 1 µM, compound concentration 1 uM, replicate 1
[10] = 48 h, 1 µM, compound concentration 1 uM, replicate 2
[11] = 48 h, 10 µM, compound concentration 10 uM, replicate 1
[12] = 48 h, 10 µM, compound concentration 10 uM, replicate 2

Structure (SMILES): CC(C)(C)c1ccc(S(=O)(=O)Nc2ccc(Cl)cc2C(=O)c2cc[n+]([O-])cc2)cc1 [VERCIRNON]
- Population Apoptotic (%) [1]: 77%
- Population Fragmented Nuclei (%) [1]: 28%
- Population Healthy Nuclei (%) [1]: 61%
- Population Hoechst High Intensity Objects (%) [1]: 1%
- Population Membrane Permeable-Phenotype (%) [1]: 8%
- Population Mitochondria Different-Phenotype (%) [1]: 5%
- Population Mitotic Cells (%) [1]: 22%
- Population Normal (%) [1]: 98%
- Population Pyknosed Nuclei (%) [1]: 10%
- Population Tubulin-Different-Phenotype (%) [1]: 4%
- Total Cell Count [1]: 307
- Population Apoptotic (%) [2]: 100%
- Population Fragmented Nuclei (%) [2]: 15%
- Population Healthy Nuclei (%) [2]: 79%
- Population Hoechst High Intensity Objects (%) [2]: 0%
- Population Mitochondria Different-Phenotype (%) [2]: 4%
- Population Mitotic Cells (%) [2]: 0%
- Population Normal (%) [2]: 99%
- Population Pyknosed Nuclei (%) [2]: 5%
- Population Tubulin-Different-Phenotype (%) [2]: 3%
- Total Cell Count [2]: 156
- Population Apoptotic (%) [3]: 77%
- Population Fragmented Nuclei (%) [3]: 24%
- Population Healthy Nuclei (%) [3]: 68%
- Population Hoechst High Intensity Objects (%) [3]: 1%
- Population Membrane Permeable-Phenotype (%) [3]: 3%
- Population Mitochondria Different-Phenotype (%) [3]: 2%
- Population Mitotic Cells (%) [3]: 22%
- Population Normal (%) [3]: 98%
- Population Pyknosed Nuclei (%) [3]: 6%
- Population Tubulin-Different-Phenotype (%) [3]: 1%
- Total Cell Count [3]: 266
- Population Apoptotic (%) [4]: 50%
- Population Fragmented Nuclei (%) [4]: 21%
- Population Healthy Nuclei (%) [4]: 77%
- Population Hoechst High Intensity Objects (%) [4]: 0%
- Population Membrane Permeable-Phenotype (%) [4]: 15%
- Population Mitotic Cells (%) [4]: 50%
- Population Normal (%) [4]: 99%
- Population Pyknosed Nuclei (%) [4]: 1%
- Population Tubulin-Different-Phenotype (%) [4]: 15%
- Total Cell Count [4]: 123
- Population Apoptotic (%) [5]: 89%
- Population Fragmented Nuclei (%) [5]: 25%
- Population Healthy Nuclei (%) [5]: 67%
- Population Hoechst High Intensity Objects (%) [5]: 1%
- Population Membrane Permeable-Phenotype (%) [5]: 8%
- Population Mitochondria Different-Phenotype (%) [5]: 5%
- Population Mitotic Cells (%) [5]: 10%
- Population Normal (%) [5]: 98%
- Population Pyknosed Nuclei (%) [5]: 7%
- Population Tubulin-Different-Phenotype (%) [5]: 4%
- Total Cell Count [5]: 357
- Population Apoptotic (%) [6]: 92%
- Population Fragmented Nuclei (%) [6]: 18%
- Population Healthy Nuclei (%) [6]: 74%
- Population Hoechst High Intensity Objects (%) [6]: 0%
- Population Membrane Permeable-Phenotype (%) [6]: 2%
- Population Mitochondria Different-Phenotype (%) [6]: 4%
- Population Mitotic Cells (%) [6]: 7%
- Population Normal (%) [6]: 99%
- Population Tubulin-Different-Phenotype (%) [6]: 2%
- Total Cell Count [6]: 183
- Population Apoptotic (%) [7]: 76%
- Population Fragmented Nuclei (%) [7]: 21%
- Population Healthy Nuclei (%) [7]: 72%
- Population Hoechst High Intensity Objects (%) [7]: 2%
- Population Membrane Permeable-Phenotype (%) [7]: 1%
- Population Mitochondria Different-Phenotype (%) [7]: 1%
- Population Mitotic Cells (%) [7]: 23%
- Population Normal (%) [7]: 97%
- Population Pyknosed Nuclei (%) [7]: 5%
- Population Tubulin-Different-Phenotype (%) [7]: 1%
- Total Cell Count [7]: 297
- Population Apoptotic (%) [8]: 71%
- Population Fragmented Nuclei (%) [8]: 22%
- Population Hoechst High Intensity Objects (%) [8]: 1%
- Population Membrane Permeable-Phenotype (%) [8]: 13%
- Population Mitotic Cells (%) [8]: 28%
- Population Normal (%) [8]: 98%
- Population Pyknosed Nuclei (%) [8]: 4%
- Population Tubulin-Different-Phenotype (%) [8]: 15%
- Total Cell Count [8]: 160
- Population Apoptotic (%) [9]: 82%
- Population Fragmented Nuclei (%) [9]: 19%
- Population Healthy Nuclei (%) [9]: 73%
- Population Hoechst High Intensity Objects (%) [9]: 3%
- Population Membrane Permeable-Phenotype (%) [9]: 5%
- Population Mitochondria Different-Phenotype (%) [9]: 3%
- Population Mitotic Cells (%) [9]: 17%
- Population Normal (%) [9]: 96%
- Population Pyknosed Nuclei (%) [9]: 6%
- Population Tubulin-Different-Phenotype (%) [9]: 4%
- Total Cell Count [9]: 515
- Population Apoptotic (%) [10]: 84%
- Population Fragmented Nuclei (%) [10]: 15%
- Population Healthy Nuclei (%) [10]: 75%
- Population Hoechst High Intensity Objects (%) [10]: 4%
- Population Membrane Permeable-Phenotype (%) [10]: 7%
- Population Mitochondria Different-Phenotype (%) [10]: 2%
- Population Mitotic Cells (%) [10]: 15%
- Population Normal (%) [10]: 95%
- Population Pyknosed Nuclei (%) [10]: 9%
- Population Tubulin-Different-Phenotype (%) [10]: 2%
- Total Cell Count [10]: 296
- Population Apoptotic (%) [11]: 79%
- Population Fragmented Nuclei (%) [11]: 18%
- Population Healthy Nuclei (%) [11]: 75%
- Population Hoechst High Intensity Objects (%) [11]: 1%
- Population Membrane Permeable-Phenotype (%) [11]: 2%
- Population Mitochondria Different-Phenotype (%) [11]: 1%
- Population Mitotic Cells (%) [11]: 20%
- Population Normal (%) [11]: 98%
- Population Pyknosed Nuclei (%) [11]: 5%
- Population Tubulin-Different-Phenotype (%) [11]: 1%
- Total Cell Count [11]: 414
- Population Apoptotic (%) [12]: 77%
- Population Fragmented Nuclei (%) [12]: 26%
- Population Healthy Nuclei (%) [12]: 65%
- Population Hoechst High Intensity Objects (%) [12]: 2%
- Population Membrane Permeable-Phenotype (%) [12]: 8%
- Population Mitochondria Different-Phenotype (%) [12]: 5%
- Population Mitotic Cells (%) [12]: 22%
- Population Normal (%) [12]: 97%
- Population Pyknosed Nuclei (%) [12]: 8%
- Population Tubulin-Different-Phenotype (%) [12]: 11%
- Total Cell Count [12]: 215

— ChEMBL document CHEMBL5058577, “EUbOPEN Chemogenomics Library 2 (Multiplex)” (2022)
